According to ChEMBL document CHEMBL1132961 (J Med Chem, 2000):

How the values were obtained:
[1] = (§1) Effective concentration required for antiviral activity against HIV-1 1002-60 in PBMC cells; type: functional, cell-based; details: Homo sapiens
Outline: (§2)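 PBMC cells infected with HIV-1 clinical isolates, using an XTT cytopathic assay similar to the CEM assay. EC50 read as protection from viral cytopathic effect.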

[2] = (§3) Effective concentration required for antiviral activity against HIV-1 1026-60 in PBMC cells; type: functional, cell-based; details: Homo sapiens; outline: as §2
[3] = (§4) Effective concentration required for antiviral activity against HIV-1 144-44 in PBMC cells; type: functional, cell-based; details: Homo sapiens; outline: as §2
[4] = Tested for cytotoxic activity against HIV-1 1002-60 in PBMC cells; type: cell-based; details: human, read-out: TC50 (the source's name)
[5] = Tested for cytotoxic activity against HIV-1 1026-60 in PBMC cells; type: cell-based; details: human, read-out: TC50 (the source's name)
[6] = Tested for cytotoxic activity against HIV-1 144-44 in PBMC cells; type: cell-based; details: human, read-out: TC50 (the source's name)
[7] = (§5) Concentration which elicits cytotoxicity in 50% of uninfected human lymphocyte derived CEM cells; type: cell-based, CCRF-CEM; details: uninfected CCRF-CEM cells, read-out: TC50 (the source's name)
Outline: (§6)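 Cytotoxicity measured in uninfected human lymphocyte-derived CEM cells by XTT protocol.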

[8] = Effective concentration required for antiviral activity against HIV-1 RoJo in PBMC cells; type: functional, cell-based; details: Homo sapiens; outline: as §2
[9] = Effective concentration required for antiviral activity against HIV-1 SLKA in PBMC cells; type: functional, cell-based; details: Homo sapiens; outline: as §2
[10] = Effective concentration required for antiviral activity against HIV-1 TEKI in PBMC cells; type: functional, cell-based; details: Homo sapiens; outline: as §2
[11] = Effective concentration required for antiviral activity against HIV-1 WeJo in PBMC cells; type: functional, cell-based; details: Homo sapiens; outline: as §2
[12] = target: T1, Human immunodeficiency virus type 1 protease (Human immunodeficiency virus 1, UniProt Q72874); assay: Activity of potent nonpeptidic inhibitor against protease
Outline: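 Incubated with 40 µM His-Lys-Ala-Arg-Val-Leu-(p-NO₂-Phe)-Glu-Ala-Nle-Ser-NH₂ in 1.0% DMSO, pH 6.2 MES buffer (DTT, NaCl, EDTA, PEG 8000) for 60 min at 37 °C, then TFA quench. Substrate and product separated by reverse-phase HPLC, read at 220 nm. % control = conversion with inhibitor / conversion without × 100; IC50 derived.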

[13] = system: Human immunodeficiency virus 1; assay: Effective concentration at which 50% of the HIV-IIIB-infected human lymphocyte-derived CEM cells protected from HIV-1 infection
CYP2C9 [14] = target: T2, CYP2C9 (Homo sapiens, UniProt P11712); assay: Residual activity of cytochrome P450 at 10 uM
CYP3A4 [15] = target: T3, CYP3A4 (Homo sapiens, UniProt P08684); assay: Residual activity of cytochrome P4503A4 at 1 uM
CYP2C9 [16] = target: T2, CYP2C9; assay: Residual activity of cytochrome P450 2C9 at 1 uM
CYP3A4 [17] = target: T3, CYP3A4; assay: Residual activity of cytochrome P4503A4 at 10 uM
CYP3A4 [18] = target: T3, CYP3A4; assay: Residual activity of cytochrome P4503A4 at 100 uM
[19] = Tested for maximum plasma concentration in mice; type: ADME, organism-based; details: mouse
Outline: (§7)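 Mice dosed orally by gavage at 25 mg/kg. Vehicle was usually 20% 0.1 N NaOH/80% 0.5% methylcellulose, and in two cases 20% 0.1 N NaOH/80% PEG 400. Plasma Cmax and AUC measured; AUC not determined where Cmax was too low.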

[20] = AUC value in mice; type: ADME, organism-based; details: mouse, plasma; outline: as §7
[21] = Half-life period in rat; type: ADME, organism-based; details: in vivo
Outline: (§8)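 Rats given 10 mg/kg orally in NaOH solution buffered to pH 7.4. Plasma Cmax, T1/2 and AUC determined.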

[22] = AUC value in rat; type: ADME; details: plasma; outline: as §8
[23] = Tested for maximum plasma concentration in rats; type: ADME, organism-based; details: rat; outline: as §8
[24] = target: T1, Human immunodeficiency virus type 1 protease; assay: Tested for binding affinity against HIV protease
[25] = target: T1, Human immunodeficiency virus type 1 protease; assay: Tested for binding affinity against protease
PBMC [26] = assay: as §1; type: functional, cell-based; details: Homo sapiens; outline: as §2
PBMC [27] = assay: as §3; type: functional, cell-based; details: Homo sapiens; outline: as §2
PBMC [28] = assay: as §4; type: functional, cell-based; details: Homo sapiens; outline: as §2
CYP2D6 [29] = target: T4, CYP2D6 (Homo sapiens, UniProt P10635); assay: Residual activity of cytochrome P4502D6 at 1 uM
CYP2D6 [30] = target: T4, CYP2D6; assay: Residual activity of cytochrome P4502D6 at 10 uM
CYP2D6 [31] = target: T4, CYP2D6; assay: Residual activity of cytochrome P4502D6 at 100 uM
CYP2C9 [32] = target: T2, CYP2C9; assay: Residual activity of cytochrome P450 2C9 at 100 uM
CCRF-CEM = assay: as §5; type: cell-based; details: ccrf-cem, read-out: TC50 (the source's name); outline: as §6
[33] = pooled result: one value given for 5 cell lines, strains, targets or settings
[34] = Human immunodeficiency virus 1, CCRF-CEM

T2 sequence (P11712 whole entry): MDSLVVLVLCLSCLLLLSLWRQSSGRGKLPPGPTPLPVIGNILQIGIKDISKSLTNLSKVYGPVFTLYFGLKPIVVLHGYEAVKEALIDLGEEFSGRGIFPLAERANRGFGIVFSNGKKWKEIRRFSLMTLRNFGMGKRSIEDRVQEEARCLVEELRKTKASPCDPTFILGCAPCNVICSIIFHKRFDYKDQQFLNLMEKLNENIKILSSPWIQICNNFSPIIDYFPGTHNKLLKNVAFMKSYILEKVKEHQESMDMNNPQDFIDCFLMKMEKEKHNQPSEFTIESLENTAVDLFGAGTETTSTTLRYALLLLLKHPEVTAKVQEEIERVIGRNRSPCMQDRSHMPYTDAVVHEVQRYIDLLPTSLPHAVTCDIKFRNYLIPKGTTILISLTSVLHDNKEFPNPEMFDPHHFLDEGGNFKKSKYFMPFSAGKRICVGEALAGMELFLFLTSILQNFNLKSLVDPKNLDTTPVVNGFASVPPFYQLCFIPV
T4 sequence (P10635 whole entry): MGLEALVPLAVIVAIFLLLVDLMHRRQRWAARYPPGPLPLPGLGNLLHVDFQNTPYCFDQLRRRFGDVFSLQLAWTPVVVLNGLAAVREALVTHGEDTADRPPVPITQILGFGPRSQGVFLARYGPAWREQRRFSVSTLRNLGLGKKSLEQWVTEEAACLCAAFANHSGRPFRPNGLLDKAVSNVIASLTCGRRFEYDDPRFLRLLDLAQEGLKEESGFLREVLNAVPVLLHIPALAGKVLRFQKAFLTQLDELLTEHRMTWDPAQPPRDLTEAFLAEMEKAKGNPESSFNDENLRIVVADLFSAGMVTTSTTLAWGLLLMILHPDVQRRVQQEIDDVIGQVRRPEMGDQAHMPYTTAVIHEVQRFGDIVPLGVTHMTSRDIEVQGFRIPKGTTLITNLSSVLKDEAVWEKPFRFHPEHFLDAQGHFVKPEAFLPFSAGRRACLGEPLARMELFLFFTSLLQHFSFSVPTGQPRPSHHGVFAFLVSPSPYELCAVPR
T3 sequence (P08684 whole entry): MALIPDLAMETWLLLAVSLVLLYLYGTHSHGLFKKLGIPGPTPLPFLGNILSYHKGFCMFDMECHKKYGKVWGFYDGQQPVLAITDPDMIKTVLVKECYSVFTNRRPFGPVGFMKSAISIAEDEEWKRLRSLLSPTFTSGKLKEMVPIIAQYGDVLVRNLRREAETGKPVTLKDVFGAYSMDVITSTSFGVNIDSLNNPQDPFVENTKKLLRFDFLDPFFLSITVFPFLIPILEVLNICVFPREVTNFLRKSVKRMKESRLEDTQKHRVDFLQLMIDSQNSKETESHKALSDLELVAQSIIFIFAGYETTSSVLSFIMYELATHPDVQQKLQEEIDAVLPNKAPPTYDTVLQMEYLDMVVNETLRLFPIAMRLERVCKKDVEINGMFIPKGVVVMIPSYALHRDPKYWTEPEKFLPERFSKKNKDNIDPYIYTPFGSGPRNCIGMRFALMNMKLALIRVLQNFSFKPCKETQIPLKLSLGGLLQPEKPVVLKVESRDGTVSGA

EC50 [1]	EC50 [2]	EC50 [3]	EC50 [8]	EC50 [9]	EC50 [10]	EC50 [11]	EC50 [13, 34]	Cmax [19]	AUC [20]	Ki [24]	SMILES	CC50 [4]	CC50 [5]	CC50 [7]	CC50 [6, 33]	other results
14500 nM	19400 nM	11100 nM	–	–	–	–	–	–	–	–	CC(C)(C)NC(=O)[C@@H]1C[C@@H]2CCCC[C@@H]2CN1C[C@@H](O)[C@H](Cc1ccccc1)NC(=O)[C@H](CC(N)=O)NC(=O)c1ccc2ccccc2n1	> 50000 nM	> 50000 nM	–	–	CC50 [6]: > 50000 nM
1840 nM	1120 nM	730 nM	1240 nM	1790 nM	1930 nM	2050 nM	600 nM	–	–	–	Cc1cc(SC2=C(O)OC(CCc3ccc(O)cc3)(C(C)C)CC2=O)c(C(C)(C)C)cc1OS(C)(=O)=O (stereo not drawn)	> 100000 nM	> 100000 nM	> 100000 nM	> 100000 nM	IC50 [12]: 2.2 nM
–	–	–	–	–	–	–	600 nM	–	–	–	Cc1cc(SC2=C(O)OC(CCc3ccc(O)cc3)(C(C)C)CC2=O)c(C(C)(C)C)cc1OS(=O)(=O)c1ccc(C#N)cc1 (stereo not drawn)	–	–	67000 nM	–	IC50 [12]: 4.5 nM; residual activity at 10 µM (CYP2C9 [14]): 18.1%; residual activity at 1 µM (CYP3A4 [15]): 79%; residual activity at 1 µM (CYP2C9 [16]): 83.5%; residual activity at 10 µM (CYP3A4 [17]): 34.6%; residual activity at 100 µM (CYP3A4 [18]): 6.86%
–	1420 nM	540 nM	700 nM	500 nM	780 nM	390 nM	2400 nM	–	–	–	Cc1cc(SC2=C(O)OC(CCc3ccc(O)cc3)(C(C)C)CC2=O)c(C(C)(C)C)cc1OS(=O)(=O)c1cccs1 (stereo not drawn)	–	> 100000 nM	72000 nM	> 100000 nM	IC50 [12]: 21.8 nM
–	–	–	–	–	–	–	4300 nM	1.27 µM	980 ng·h/mL	–	Cc1cc(SC2=C(O)OC(CCc3ccc(O)cc3)(C(C)C)CC2=O)c(C(C)(C)C)cc1NS(=O)(=O)c1ccc(C(F)(F)F)cn1 (stereo not drawn)	–	–	68000 nM	–	–
–	–	–	–	–	–	–	530 nM	6.54 µM	5400 ng·h/mL	0.03 nM	Cc1cc(SC2=C(O)O[C@](CCc3ccc(O)cc3)(C(C)C)CC2=O)c(C(C)(C)C)cc1OS(C)(=O)=O	–	–	80000 nM	–	half-life [21]: 0.94 h; AUC [22]: 5390 ng·h/mL; Cmax [23]: 6.54 µM
–	–	–	–	–	–	–	450 nM	9.2 µM	22000 ng·h/mL	0.31 nM	Cc1cc(SC2=C(O)O[C@](CCc3ccccc3)(C(C)C)CC2=O)c(C(C)(C)C)cc1NS(=O)(=O)c1ccc(C(F)(F)F)cn1	–	–	65000 nM	–	half-life [21]: 2.3 h; AUC [22]: 6700 ng·h/mL; Cmax [23]: 3.5 µM
–	–	580 nM	120 nM	120 nM	100 nM	110 nM	220 nM	10.3 µM	–	0.2 nM	Cc1cc(SC2=C(O)O[C@](CCc3ccccc3)(C(C)C)CC2=O)c(C(C)(C)C)cc1NS(=O)(=O)c1ccc(C#N)cc1	–	–	31000 nM	55600 nM	half-life [21]: 5.7 h; AUC [22]: 10000 ng·h/mL; Cmax [23]: 3.96 µM
–	–	–	–	–	–	–	700 nM	–	–	–	Cc1cc(SC2=C(O)OC(CCc3ccccc3)(C(C)C)CC2=O)c(C(C)(C)C)cc1NS(=O)(=O)c1ccc(C(F)(F)F)cc1 (stereo not drawn)	–	–	24000 nM	–	Ki [25]: 27 nM
610 nM	270 nM	260 nM	680 nM	710 nM	810 nM	690 nM	600 nM	–	–	1.04 nM	Cc1cc(SC2=C(O)OC(CCc3ccccc3)(C(C)C)CC2=O)c(C(C)(C)C)cc1NS(=O)(=O)c1ccc(C(F)(F)F)cn1 (stereo not drawn)	> 100000 nM	> 100000 nM	66000 nM	> 100000 nM	–
–	–	–	–	–	–	–	–	–	–	–	CC(C)(C)NC(=O)[C@@H]1CN(Cc2cccnc2)CCN1C[C@@H](O)C[C@@H](Cc1ccccc1)C(=O)N[C@H]1c2ccccc2C[C@H]1O	> 100000 nM	> 100000 nM	–	–	EC50 (PBMC [26]): > 100000 nM; EC50 (PBMC [27]): 16600 nM; EC50 (PBMC [28]): 3000 nM; CC50 [6]: > 100000 nM; residual activity at 10 µM (CYP2C9 [14]): 89%; residual activity at 1 µM (CYP2D6 [29]): 100%; residual activity at 1 µM (CYP2C9 [16]): 93%; residual activity at 10 µM (CYP2D6 [30]): 82%; residual activity at 100 µM (CYP2D6 [31]): 31%; residual activity at 100 µM (CYP2C9 [32]): 68%
–	–	–	–	–	–	–	–	–	–	–	Cc1cc(SC2=C(O)O[C@](CCc3ccc(O)cc3)(C(C)C)CC2=O)c(C(C)(C)C)cc1N (stereo in doubt; 1R)	–	–	–	–	CC50 (CCRF-CEM): 215000 nM; EC50 ([13]; ccrf-cem): 91000 nM

SMILES	EC50 [1]	EC50 [2]	EC50 [3]	EC50 [8]	EC50 [9]	EC50 [10]	EC50 [11]	EC50 [13, 34]	Cmax [19]	AUC [20]	Ki [24]	CC50 [4]	CC50 [5]	CC50 [7]	CC50 [6, 33]	other results
Cc1cc(SC2=C(O)O[C@](CCc3ccc(O)cc3)(C(C)C)CC2=O)c(C(C)(C)C)cc1N (stereo in doubt; 1S)	740 nM	310 nM	240 nM	200 nM	220 nM	590 nM	250 nM	–	–	46300 ng·h/mL	–	> 100000 nM	> 100000 nM	215000 nM	> 100000 nM	residual activity at 10 µM (CYP2C9 [14]): 75.5%; residual activity at 1 µM (CYP2D6 [29]): 105%; residual activity at 1 µM (CYP3A4 [15]): 103%; residual activity at 1 µM (CYP2C9 [16]): 93.2%; residual activity at 10 µM (CYP2D6 [30]): 95%; residual activity at 10 µM (CYP3A4 [17]): 96.8%; residual activity at 100 µM (CYP2D6 [31]): 56.7%; residual activity at 100 µM (CYP3A4 [18]): 41.1%; residual activity at 100 µM (CYP2C9 [32]): 21.6%; EC50 ([13]; ccrf-cem): 490 nM
